The results in this text go back to ChEMBL document CHEMBL3826877, “Fatty Acid Amide Hydrolase (FAAH), Acetylcholinesterase (AChE), and Butyrylcholinesterase (BuChE): Networked Targets for the Development of Carbamates as Potential Anti-Alzheimer's Disease Agents” (J Med Chem, 2016).

By IC50 is commonly meant the concentration that gives 50% inhibition.

For series [1], the target named is T1, Cholinesterase (Homo sapiens, UniProt P06276). As to the kind of experiment: Inhibition of human serum BuChE using butyrylthiocholine iodide as substrate preincubated for 15 mins followed by substrate addition by Ellman's method. The method in brief:
(§1)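 Ellman assay at 37 °C in 0.1 M phosphate pH 8.0 with 340 µM DTNB, 0.02 U/mL enzyme and 550 µM thiocholine substrate. Enzyme and inhibitor preincubated before substrate: AChE 120 min (one compound 60 min), BuChE 15 or 20 min depending on N-substituent. Non-enzymatic blanks run. […] IC50 by linear regression of % inhibition vs log concentration. Mean of 2-3 independent runs in duplicate.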
Background: DTNB colorimetry detects thiols as they appear.

For series [2], the target named is T1, Cholinesterase. As to the kind of experiment: Inhibition of human serum BuChE assessed as pseudo-first order rate constant for enzyme carbamoylation using butyrylthiocholine iodide as substrate preincubated for 2 to 30 mins followed by substrate addition by Ellman's method. The method in brief:
(§2)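 Stopped-time assay at pH 8.0, 37 °C, five inhibitor concentrations. AChE: 16.7-167.5 nM, residual activity read at 15, 30, 60, 90 and 120 min. BuChE: 0.46-4.58 nM, read at […], 2, 5, 10, 15 and 30 min. Activities corrected against an uninhibited control at each time. R = R0·exp(−kobs·t)+R∞ fitted to give kobs. k3 obtained from a double-reciprocal plot of kobs vs [I].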

Series [3] addresses T2, Acetylcholinesterase (Homo sapiens, UniProt P22303). As to the kind of experiment: Inhibition of recombinant human AChE expressed in HEK293 cells assessed as pseudo-first order rate constant for enzyme carbamoylation using acetylthiocholine iodide as substrate preincubated for 15 to 120 mins followed by substrate addition by Ellman's method. The method in brief: as §2
Series [4] concerns the target T1, Cholinesterase. As to the kind of experiment: Inhibition of human serum BuChE assessed as enzyme carbamoylation using butyrylthiocholine iodide as substrate preincubated with enzyme followed by substrate addition by Ellman's method. The settings on record: TDE = time-dependent effect.
For series [5], the target named is T3, Fatty-acid amide hydrolase 1 (Rattus norvegicus, UniProt P97612).
T3 sequence (P97612 whole entry): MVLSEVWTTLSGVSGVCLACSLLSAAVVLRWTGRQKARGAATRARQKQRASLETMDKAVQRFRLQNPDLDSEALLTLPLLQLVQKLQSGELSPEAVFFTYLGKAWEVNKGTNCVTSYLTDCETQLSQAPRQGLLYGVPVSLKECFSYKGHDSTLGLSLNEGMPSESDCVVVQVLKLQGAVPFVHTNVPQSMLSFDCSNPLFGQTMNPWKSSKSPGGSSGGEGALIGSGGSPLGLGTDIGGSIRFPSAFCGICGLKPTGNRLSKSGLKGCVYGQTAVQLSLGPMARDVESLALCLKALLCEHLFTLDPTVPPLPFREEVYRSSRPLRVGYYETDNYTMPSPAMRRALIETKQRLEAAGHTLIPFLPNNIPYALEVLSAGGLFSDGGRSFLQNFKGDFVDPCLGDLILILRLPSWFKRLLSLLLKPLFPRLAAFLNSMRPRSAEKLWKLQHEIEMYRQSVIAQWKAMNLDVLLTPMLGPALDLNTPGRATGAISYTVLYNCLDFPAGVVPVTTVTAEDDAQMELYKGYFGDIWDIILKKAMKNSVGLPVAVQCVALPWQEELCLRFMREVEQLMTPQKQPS
As to the kind of experiment: Inhibition of FAAH in rat brain membrane using N-arachidonoyl-[14C]-ethanolamine as substrate preincubated for 20 mins followed by substrate addition measured after 30 mins by scintillation counting method. It is filed as cell membranes. The method in brief:
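Compound preincubated 20 min at 37 °C with rat brain 10,000 x g membranes (70 µg/sample), then [14C]-AEA (diluted with AEA) added in 50 mM Tris-HCl pH 9.00-10.00, 37 °C, 30 min. [14C]-ethanolamine counted by scintillation after CHCl3/MeOH 1:1 extraction.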

The target of series [6] is T2, Acetylcholinesterase. As to the kind of experiment: Inhibition of recombinant human AChE expressed in HEK293 cells assessed as enzyme carbamoylation using acetylthiocholine iodide as substrate preincubated with enzyme followed by substrate addition by Ellman's method. The settings on record: TDE = time-dependent effect.
Series [7] concerns the target T2, Acetylcholinesterase. As to the kind of experiment: Inhibition of recombinant human AChE expressed in HEK293 cells using acetylthiocholine iodide as substrate preincubated for 60 mins followed by substrate addition by Ellman's method. The method in brief:
as §1

For series [8], the target named is T3, Fatty-acid amide hydrolase 1. As to the kind of experiment: Inhibition of FAAH in rat brain membrane using N-arachidonoyl-[14C]-ethanolamine as substrate incubated for 30 mins by scintillation counting method. It counts as cell membranes. The method in brief: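 Rat brain 10,000 x g membrane fraction (70 µg/sample) co-incubated with compound and [14C]-AEA diluted with unlabelled AEA in 50 mM Tris-HCl, pH 9.00-10.00, 37 °C, 30 min. Released [14C]-ethanolamine measured by scintillation of the aqueous phase after CHCl3/MeOH 1:1 extraction.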

For series [9], the system named is SH-SY5Y. As to the kind of experiment: Cytotoxicity against human SH-SY5Y assessed as reduction in cell viability at 50 uM after 24 hrs by MTT assay. It is filed as cell-based. The method in brief: (§3)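 SH-SY5Y neuroblastoma cells grown in DMEM with 2 mM L-glutamine, penicillin/streptomycin and 10% FBS. Cells seeded and cultured overnight at 37°C, 5% CO2. Compounds in DMSO (final under 0.1%) added for 24 h. MTT 0.5 mg/mL added for 3 h, formazan taken up in isopropanol, absorbance read at 620 nm. Viability given relative to vehicle. Three independent experiments in quadruplicate.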

For series [10], the system named is SH-SY5Y. As to the kind of experiment: Cytotoxicity against human SH-SY5Y assessed as reduction in cell viability at 1 to 25 uM after 24 hrs by MTT assay. It is filed as cell-based. The method in brief:
as §3
(In general: Tetrazolium assays rely on reduction of a dye to a coloured formazan, in cell work by metabolically active cells.)

Series [11] addresses T2, Acetylcholinesterase. As to the kind of experiment: Inhibition of recombinant human AChE expressed in HEK293 cells using acetylthiocholine iodide as substrate preincubated for 120 mins followed by substrate addition by Ellman's method. The method in brief: as §1
For series [12], the target named is T1, Cholinesterase. As to the kind of experiment: Inhibition of human serum BuChE using butyrylthiocholine iodide as substrate preincubated for 20 mins followed by substrate addition by Ellman's method. The method in brief:
as §1

For series [13], the system named is SH-SY5Y. As to the kind of experiment: Cytotoxicity against human SH-SY5Y assessed as reduction in cell viability at 1 to 50 uM after 24 hrs by MTT assay. It counts as cell-based. The method in brief:
as §3

The target in series [14] is T3, Fatty-acid amide hydrolase 1. As to the kind of experiment: Inhibition of FAAH in rat brain membrane at pH 9 using N-arachidonoyl-[14C]-ethanolamine as substrate preincubated for 10 mins followed by substrate addition measured after 30 mins by scintillation counting method. It counts as cell membranes. The method in brief:
(§4)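 Rat brain 10,000 x g membrane fraction (70 µg/sample) in 50 mM Tris-HCl at pH 9.0 or 7.4, preincubated 10 min with compound. [14C]-AEA diluted with AEA then added, reaction run at 37 °C. [14C]-ethanolamine in the aqueous phase after CHCl3/MeOH 1:1 extraction counted by scintillation.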

Series [15] has the same target. As to the kind of experiment: Inhibition of FAAH in rat brain membrane at pH 7.4 using N-arachidonoyl-[14C]-ethanolamine as substrate preincubated for 10 mins followed by substrate addition measured after 30 mins by scintillation counting method. It counts as cell membranes. The method in brief:
as §4

Bounds are passed on as bounds.

T1 sequence (P06276 whole entry): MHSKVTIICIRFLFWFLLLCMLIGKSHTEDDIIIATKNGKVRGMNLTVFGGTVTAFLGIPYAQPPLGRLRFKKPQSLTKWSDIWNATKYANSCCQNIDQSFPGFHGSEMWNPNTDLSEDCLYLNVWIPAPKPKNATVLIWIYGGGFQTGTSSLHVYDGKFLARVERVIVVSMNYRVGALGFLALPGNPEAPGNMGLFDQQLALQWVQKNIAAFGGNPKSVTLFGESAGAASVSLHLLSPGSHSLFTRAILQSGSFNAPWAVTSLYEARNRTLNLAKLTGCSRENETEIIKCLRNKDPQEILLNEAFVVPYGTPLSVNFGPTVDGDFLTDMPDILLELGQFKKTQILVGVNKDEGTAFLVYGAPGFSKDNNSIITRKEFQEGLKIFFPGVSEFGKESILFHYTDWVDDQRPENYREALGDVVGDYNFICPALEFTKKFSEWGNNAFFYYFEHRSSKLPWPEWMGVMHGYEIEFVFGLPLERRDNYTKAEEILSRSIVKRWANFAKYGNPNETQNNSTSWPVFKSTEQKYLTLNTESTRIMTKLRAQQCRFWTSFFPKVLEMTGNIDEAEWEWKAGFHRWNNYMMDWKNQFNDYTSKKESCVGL
T2 sequence (P22303 whole entry): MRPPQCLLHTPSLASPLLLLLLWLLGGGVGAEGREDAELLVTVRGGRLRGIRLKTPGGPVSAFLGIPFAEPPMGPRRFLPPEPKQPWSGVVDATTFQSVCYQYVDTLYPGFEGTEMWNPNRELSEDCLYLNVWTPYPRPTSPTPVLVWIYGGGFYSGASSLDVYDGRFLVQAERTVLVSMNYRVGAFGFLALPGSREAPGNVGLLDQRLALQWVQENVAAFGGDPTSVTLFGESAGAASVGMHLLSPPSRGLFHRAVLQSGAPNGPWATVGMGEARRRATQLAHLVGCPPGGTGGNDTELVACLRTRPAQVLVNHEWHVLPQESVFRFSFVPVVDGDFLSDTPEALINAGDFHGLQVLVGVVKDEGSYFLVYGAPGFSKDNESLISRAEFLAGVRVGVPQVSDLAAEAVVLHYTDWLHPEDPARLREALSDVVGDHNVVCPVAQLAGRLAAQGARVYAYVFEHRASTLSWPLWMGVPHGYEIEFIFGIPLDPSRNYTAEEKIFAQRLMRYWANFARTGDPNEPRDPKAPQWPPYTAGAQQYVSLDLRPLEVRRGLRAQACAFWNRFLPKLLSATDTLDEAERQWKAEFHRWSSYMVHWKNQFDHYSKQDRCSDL

For the compound `CCCCCCc1ccc(NC(=O)Oc2cccc(CN(C)CCCOc3ccc4ccc(=O)oc4c3)c2)cc1`, the IC50 is 32.1 nM on Cholinesterase [1], above 50000 nM in series [5], 3800 nM at Acetylcholinesterase [7] and above 50000 nM in [8]. Further, the K on Cholinesterase [2] worked out at 0.461 min⁻¹; at Acetylcholinesterase [3], 0.203 min⁻¹. Further, the inhibition result at Cholinesterase [4] and at Acetylcholinesterase [6] was “tde” throughout.

With `CCCCCCCNC(=O)Oc1cccc(CN(C)CCCOc2ccc3ccc(=O)oc3c2)c1`, the Activity entry in the series on SH-SY5Y [9] is “Toxic”; with SH-SY5Y [10] it was “Non-toxic”. Moreover, the IC50 was 28.5 nM in [5], 37.4 nM on Acetylcholinesterase [11], 1.36 nM against Cholinesterase [12] and 161 nM in [8].

As for `CN(CCCOc1ccc2ccc(=O)oc2c1)Cc1cccc(OC(=O)NCCCCCc2ccccc2)c1`, the inhibition entry at Cholinesterase [4] and on Acetylcholinesterase [6] was “tde” each time. Besides, the Activity entry in the series with SH-SY5Y [13] was “Non-toxic”. The IC50 in series [14] worked out at 183 nM; in series [15] it was 4100 nM.
